Data as given in ChEMBL document CHEMBL4813935, “Cyclotides from Brazilian Palicourea sessilis and Their Effects on Human Lymphocytes” (J Nat Prod, 2021).
Positions of bridges follow the written chain, without caps; N, C: chain ends. Residues, ends and D or L forms follow the SMILES beside them.

Legend:
[1] = Cytotoxicity against human HT-29 cells assessed as reduction in cell viability measured after 48 hrs by MTT assay; type: cell-based
How it was run: (§1)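 Cells seeded at 5.0 × 10^3 per well; medium was refreshed the day after plating, then peptides were added at final 0.78–100 μM, with 0.1% (v/v) Triton X-100 as positive control. Incubation was 48 h, then MTT (5 mg/mL in PBS) for 3 h. Formazan was dissolved in DMSO and read at 600 nm. Triplicate experiments; CC50 from log(inhibitor) vs normalized response (variable slope) fit.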

[2] = Inhibition of anti-human CD3/CD28/mAbs-stimulated human T-lymphocutes proliferation after 72 hrs by CFSE staining based flow cytometric analysis; type: functional, tissue-based; conditions: T-cell
How it was run: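 PBMC from healthy donor venous blood, density-gradient isolated; 5 × 10^6 cells/mL labelled with CFSE (1:1000 of 5 mM stock), 10 min at 37 °C, washed. Stimulated with anti-CD3 (OKT3) and anti-CD28 (28.6), each 100 ng/mL, with peptide at 1–30 μM for 72 h at 37 °C, 5% CO2. Division read by flow cytometry, normalised to stimulated untreated cells (100%); four independent experiments.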

[3] = Cytotoxicity against HUVEC assessed as reduction in cell viability measured after 48 hrs by MTT assay; type: cell-based; conditions: human; how it was run: as §1
[4] = Hemolytic activity against human RBC assessed as concentration required to cause 50% hemolysis measured after 1 hr; type: cell-based, Erythrocyte; conditions: red blood cells (erythrocytes), read-out: CC50
How it was run: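 Donor human red blood cells were washed in PBS and diluted to 0.25% (v/v). Peptides were serially diluted from water to eight concentrations, 0.187–24 μM. Incubation was 1 h at 37 °C; PBS served as negative control and 1% Triton-X as positive control. Supernatant absorbance was read at 415 nm. CC50 (50% lysis) from log(agonist) vs response (variable slope) fit; n = 3.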

T-cell line = assay: Immunosuppressive activity in anti-CD3/anti-CD28-stimulated human T-lymphocytes assessed as inhibition of cell proliferation after 72 hrs by CFSE staining based flow cytometric analysis; type: functional
How it was run: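 Donor PBMC were isolated on a density gradient and CFSE-stained for 10 min at 37 °C. Cells were stimulated with anti-CD3 (OKT3) and anti-CD28 mAbs, 100 ng/mL each, and exposed to peptides at 1–30 μM for 72 h at 37 °C, 5% CO2. Division was read by flow cytometry and normalized to stimulated untreated cells (100%). Four independent experiments, mean ± SD.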

SMILES | CC50 at 48 h [1] | IC50 [2] | CC50 at 48 h [3] | HC50 at 1 h [4] | IC50 (T-cell line)
CC(C)C[C@@H]1NC(=O)CNC(=O)[C@H](CC(N)=O)NC(=O)[C@H](CCCNC(=N)N)NC(=O)[C@H]([C@@H](C)O)NC(=O)[C@@H]2CSSC[C@@H]3NC(=O)[C@H]([C@@H](C)O)NC(=O)CNC(=O)CNC(=O)[C@H](C(C)C)NC(=O)[C@@H]4CSSC[C@H](NC(=O)[C@H]([C@@H](C)O)NC(=O)[C@H](CSSC[C@H](NC(=O)[C@H](C(C)C)NC(=O)[C@@H]5CCCN5C1=O)C(=O)NCC(=O)N[C@@H](CCC(=O)O)C(=O)N[C@@H]([C@@H](C)O)C(=O)N4)NC(=O)CNC(=O)[C@@H]1CCCN1C(=O)[C@H]([C@@H](C)O)NC(=O)[C@H](CC(N)=O)NC3=O)C(=O)N[C@@H](CO)C(=O)N[C@@H](Cc1c[nH]c3ccccc13)C(=O)N1CCC[C@H]1C(=O)N[C@@H](C(C)C)C(=O)N2 | > 10 µM | 1.9 µM | 5.1 µM |  | 
CC[C@H](C)[C@@H]1NC(=O)[C@@H]2CCCN2C(=O)[C@H](Cc2c[nH]c3ccccc23)NC(=O)[C@H](CO)NC(=O)[C@@H]2CSSC[C@@H]3NC(=O)[C@H]([C@@H](C)O)NC(=O)[C@H](CCC(=O)O)NC(=O)CNC(=O)[C@@H]4CSSC[C@H](NC(=O)CNC(=O)[C@@H]5CCCN5C(=O)[C@H]([C@@H](C)O)NC(=O)[C@H](CC(N)=O)NC(=O)[C@H](CSSC[C@H](NC1=O)C(=O)N[C@@H]([C@@H](C)O)C(=O)N[C@@H](CCCNC(=N)N)C(=O)N[C@@H](CC(N)=O)C(=O)NCC(=O)N[C@@H](CC(C)C)C(=O)N1CCC[C@H]1C(=O)N[C@@H](C(C)C)C(=O)N4)NC(=O)[C@H]([C@@H](C)O)NC(=O)CNC(=O)CNC(=O)[C@H](C(C)C)NC3=O)C(=O)N[C@@H](C(C)C)C(=O)N2 | > 10 µM |  | 7.5 µM | 14.6 µM | 2.3 µM
CC[C@H](C)[C@@H]1NC(=O)[C@@H]2CCCN2C(=O)[C@H](Cc2c[nH]c3ccccc23)NC(=O)[C@H](C)NC(=O)[C@@H]2CSSC[C@@H]3NC(=O)[C@H]([C@@H](C)O)NC(=O)[C@H](CCC(=O)O)NC(=O)CNC(=O)[C@@H]4CSSC[C@H](NC(=O)CNC(=O)[C@@H]5CCCN5C(=O)[C@H]([C@@H](C)O)NC(=O)[C@H](CC(N)=O)NC(=O)[C@H](CSSC[C@H](NC1=O)C(=O)N[C@@H]([C@@H](C)O)C(=O)N[C@@H](CCCNC(=N)N)C(=O)N[C@@H](CC(N)=O)C(=O)NCC(=O)N[C@@H](CC(C)C)C(=O)N1CCC[C@H]1C(=O)N[C@@H](C(C)C)C(=O)N4)NC(=O)[C@H]([C@@H](C)O)NC(=O)CNC(=O)CNC(=O)[C@H](C(C)C)NC3=O)C(=O)N[C@@H](C(C)C)C(=O)N2 | 6.1 µM |  | 5.3 µM | 33.5 µM | 1.6 µM
CC(C)C[C@@H]1NC(=O)CNC(=O)[C@H](CC(N)=O)NC(=O)[C@H](CCCNC(=N)N)NC(=O)[C@H]([C@@H](C)O)NC(=O)[C@@H]2CSSC[C@@H]3NC(=O)[C@H]([C@@H](C)O)NC(=O)CNC(=O)CNC(=O)[C@H](C(C)C)NC(=O)[C@@H]4CSSC[C@H](NC(=O)[C@H](C(C)C)NC(=O)[C@H](CSSC[C@H](NC(=O)[C@H](C(C)C)NC(=O)[C@@H]5CCCN5C1=O)C(=O)NCC(=O)N[C@@H](CCC(=O)O)C(=O)N[C@@H]([C@@H](C)O)C(=O)N4)NC(=O)CNC(=O)[C@@H]1CCCN1C(=O)[C@H]([C@@H](C)O)NC(=O)[C@H](CC(N)=O)NC3=O)C(=O)N[C@@H](CO)C(=O)N[C@@H](Cc1c[nH]c3ccccc13)C(=O)N1CCC[C@H]1C(=O)N[C@@H](C(C)C)C(=O)N2 | 5.5 µM |  | 5.2 µM | 39.5 µM | 4.5 µM
CC(C)C[C@@H]1NC(=O)CNC(=O)[C@H](CC(N)=O)NC(=O)[C@H](CCCNC(=N)N)NC(=O)[C@H]([C@@H](C)O)NC(=O)[C@@H]2CSSC[C@@H]3NC(=O)[C@H]([C@@H](C)O)NC(=O)CNC(=O)CNC(=O)[C@H](C(C)C)NC(=O)[C@@H]4CSSC[C@H](NC(=O)[C@H](CO)NC(=O)[C@H](CSSC[C@H](NC(=O)[C@H](C(C)C)NC(=O)[C@@H]5CCCN5C1=O)C(=O)NCC(=O)N[C@@H](CCC(=O)O)C(=O)N[C@@H]([C@@H](C)O)C(=O)N4)NC(=O)CNC(=O)[C@@H]1CCCN1C(=O)[C@H]([C@@H](C)O)NC(=O)[C@H](CC(N)=O)NC3=O)C(=O)N[C@@H](CO)C(=O)N[C@@H](Cc1c[nH]c3ccccc13)C(=O)N1CCC[C@H]1C(=O)N[C@@H](C(C)C)C(=O)N2 | 7.3 µM |  | > 10 µM | 49.6 µM | 
CC(C)C[C@@H]1NC(=O)CNC(=O)[C@H](CC(N)=O)NC(=O)[C@H](CCCNC(=N)N)NC(=O)[C@H](CCCCN)NC(=O)[C@@H]2CSSC[C@@H]3NC(=O)[C@H](CO)NC(=O)CNC(=O)[C@H]([C@@H](C)O)NC(=O)[C@H](C(C)C)NC(=O)[C@@H]4CSSC[C@H](NC(=O)[C@H](CO)NC(=O)[C@H](CSSC[C@H](NC(=O)[C@H](C(C)C)NC(=O)[C@@H]5CCCN5C1=O)C(=O)NCC(=O)N[C@@H](CCC(=O)O)C(=O)N[C@@H]([C@@H](C)O)C(=O)N4)NC(=O)CNC(=O)[C@@H]1CCCN1C(=O)[C@H]([C@@H](C)O)NC(=O)[C@H](Cc1ccc(O)cc1)NC3=O)C(=O)N[C@@H](CO)C(=O)N[C@@H](Cc1c[nH]c3ccccc13)C(=O)N1CCC[C@H]1C(=O)N[C@@H](C(C)C)C(=O)N2 | 5.6 µM |  | > 10 µM | 51.7 µM | 
CC[C@H](C)[C@@H]1NC(=O)[C@@H]2CCCN2C(=O)[C@H](Cc2c[nH]c3ccccc23)NC(=O)[C@H](CO)NC(=O)[C@@H]2CSSC[C@@H]3NC(=O)[C@H]([C@@H](C)O)NC(=O)[C@H](CCC(=O)O)NC(=O)CNC(=O)[C@@H]4CSSC[C@H](NC(=O)CNC(=O)[C@@H]5CCCN5C(=O)[C@H]([C@@H](C)O)NC(=O)[C@H](CC(N)=O)NC(=O)[C@H](CSSC[C@H](NC1=O)C(=O)N[C@@H]([C@@H](C)O)C(=O)N[C@@H](CCCNC(=N)N)C(=O)N[C@@H](CC(N)=O)C(=O)NCC(=O)N[C@@H](CC(C)C)C(=O)N1CCC[C@H]1C(=O)N[C@@H]([C@@H](C)O)C(=O)N4)NC(=O)[C@H]([C@@H](C)O)NC(=O)CNC(=O)CNC(=O)[C@H](C(C)C)NC3=O)C(=O)N[C@@H](C(C)C)C(=O)N2 (cyclo(CGETCVGGTCNTPGCVCSWPICTRNGLPT); disulfide 1-15, 5-17, 10-22) | 8.4 µM |  | > 10 µM | 62.8 µM | 7.1 µM
